Structures are written as SMILES. The whole screen tested about 330,000 compounds, of which about 1,100 (0.33%) were called active. For the sample, actives were picked, then their nearest neighbours and some compounds at random. A number with no mark means an inactive call.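 How the source made its calls: active means versus positive control, 20 µM dose yields 30% or more activation; inactive means the rest.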

The assay is described as follows: activators of adaptive XBP1 UPR arm, primary screen, cell-based, CHO-XBP1 luciferase reporter, luminescence, uHTS (AID 463104).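 Further: 100% = tunicamycin at 10 µg/mL and 0% = DMSO only wells.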 The settings on record: IRE1-XBP1 UPR activation, at 20 µM, hits give high values, percent of tunicamycin response, DMSO as zero. Summed up: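 Signal: luciferase luminescence; Assay system: CHO-XBP1 luciferase reporter cells; Amount: one thousand reporter cells per well; Dosing: 20 µM single concentration, DMSO 1%; Benchmarks: high control tunicamycin 10 µg/mL final, low control DMSO vehicle only; Schedule: 6 h compound exposure at 37 °C, 5% CO2; Evaluation: percent activation relative to tunicamycin reference.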
Regarding `CCCc1nc2c(c(=O)c3ccccc3n2C)c(=O)n1C1CCCCCC1`, the activation was 32.4% (active).
The value for `Cc1cccc(NC(=O)c2ccc(S(=O)(=O)N(C)c3ccccc3)cc2)n1` was -2.2%.
For `CCCCCCCCCCOC(=O)Cn1c(COc2cccc(OC)c2)[n+](C)c2ccccc21`, the activation was 20.9%.
The value for `O=C(COC(=O)c1ccccn1)Nc1cccc2ccccc12` was -3.78%.
As for `CCOC(=O)/C=C/CN(C(=O)OC(C)(C)C)S(=O)(=O)N1CC=CC1`, the activation was -0.55%.
`O=C(/C=C/c1ccc(N2CCOCC2)cc1)c1ccccc1`: the activation is 2.92%.
In the case of `OCCC1CN(Cc2ccccc2-c2ccco2)CCN1Cc1ccsc1` (stereo not drawn), the activation was -1.57%.
The value for `CN(c1ccccc1)S(=O)(=O)c1cccc(NC(=O)Cc2ccc(Cl)cc2)c1` was -1.79%; that for `O=C(COc1ccc(Cl)cc1)Nc1ccc2oc(=O)ccc2c1` was -0.7%; that for `CC(C)=CCCC1(C)C=Cc2c(ccc3c2[nH]c2cc(O)c(C)cc23)O1` (stereo not drawn) was 46.1% (active).
With `COc1ccc(-c2nc3ccccc3n2CCC(C)C)cc1OC`, the activation is -2.77%.
For the compound `O=S(=O)(/N=C(/Nc1ccccn1)c1ccccc1)c1ccc(Cl)cc1`, the activation was 0.4%.
For `CC(C)Oc1ccc(S(=O)(=O)N2CCOCC2)cc1NC(=O)C1CSC2(C)CCC(=O)N12` (stereo not drawn) the value was -2.58%.
The value for `O=C(NCc1ccccc1Cl)NC(=O)c1csc([N+](=O)[O-])c1` was -1.89%.
For `OCCNc1nc(Nc2ccc(Cl)c(Cl)c2)nc2ccccc12` the value was 46.6% (active); for `CNc1nc(Nc2ccc(C)c(Cl)c2)nc(N)c1[N+](=O)[O-]`, 10.8%; for `CCC(C(=O)N1CCN(S(=O)(=O)c2sc(C(=O)O)c(C)c2C(=O)O)CC1)c1ccccc1` (stereo not drawn), -0.89%.
As to `CC(=O)NC(CC(=O)Nc1cccc(S(=O)(=O)N2CCCC2)c1)c1ccccc1` (stereo not drawn), the activation was -4.34%.
The value for `Cc1ccc2nnn(Cc3cccc(C(C)(C)C)c3O)c2c1` was -2.21%; that for `COc1ccc(C(=O)N2CCN(c3ncccn3)CC2)cc1S(=O)(=O)N1CCOCC1` was 1.37%.
The value for `CSc1nc(-c2ccccc2)nc(C(Cl)Cl)n1` was 31.3% (active); that for `Cc1cccc(OCCCC(=O)Nc2ccc(S(=O)(=O)N3CCCC3)cc2)c1` was -0.19%; that for `CCN(CC(=O)NCC(=O)Nc1cccc(C)c1C)Cc1ccccc1` was -5.66%.
The value for `N#Cc1c(N)nc2c3c(sc(=N)c2c1N)NC(=O)CC3c1ccccc1Cl` (stereo not drawn) was 31.5% (active); that for `Nc1nc(NCC2CCCO2)nc(Nc2ccccc2F)c1[N+](=O)[O-]` (stereo not drawn) was 1.61%.
For the compound `CN(C)CCCN(C(=O)c1ccc(S(=O)(=O)N2CCCc3ccccc32)cc1)c1nc2ccc(F)cc2s1`, the activation was 20.8%.
Turning to `Cc1ccc(OCC(=O)Nc2ccc(NC(=O)c3cccs3)cc2)c(C)c1`, the activation was 10.1%.
In the case of `O=C(Nc1nnc(-c2ccccc2F)s1)c1ccccc1F`, the activation is 4.27%.
As for `CCOC(=O)N1CCN(C(=O)Cn2cnc3ccccc3c2=O)CC1`, the activation was -3.17%.
For `CC(Cc1cccs1)N(Cc1ccc(Cl)cc1)C(=O)c1ccncc1` (stereo not drawn), the activation is -2.77%.
For `N#Cc1ccccc1NC(=O)COc1c(Br)cc(Br)c2cccnc12` the value was 116% (active); for `Cc1ccc(NC(=O)c2ccc(Oc3ncccn3)cc2)cc1`, 0.13%; for `N#Cc1ccc(Oc2ccc(C(F)(F)F)cc2NC(=O)c2ccc(F)cc2)cc1`, 0.22%.
For `N#CC(=C1SC=CS1)c1nc(-c2ccccc2)cs1`, the activation is 30.8% (active).
Turning to `COc1ccccc1N=Cc1c(O)c2ccccc2oc1=O`, the activation was 120% (active).
The value for `CCOC(=O)C(C)n1cnc2c(nnn2-c2cccc(OC)c2)c1=O` (stereo not drawn) was -2.11%; that for `Cc1ccc(CN2CCN(/N=C/c3cccnc3)CC2)c(C)c1` was 1.33%; that for `C=CC[C@@H](CC(=O)N[C@H](CO)Cc1ccccc1)C(=O)N[C@H](C)COC(=O)[C@@H](CC=C)Cc1ccc(F)cc1` was -2.99%.

(Values after PubChem BioAssay AID463104 (Sanford-Burnham Center for Chemical Genomics, 2010).)
